# Peptide text beside a SMILES is read from it. * marks the point of attachment. Hydrocinnamoyl = O=C(CCc1ccccc1)*; Undecanoyl = CCCCCCCCCCC(=O)*; Morpholide = C1CN(*)CCO1; Cbz = O=C(OCc1ccccc1)*; NHPh = c1ccc(N*)cc1
# Species: Rattus norvegicus
# Test: Inhibition of rat recombinant Rab geranylgeranyltransferase at 100 uM in presence of canine Rab7 and rat REP1 NBD-FPP based continuous fluorimetric assay
# In short: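 Continuous fluorometric assay in 96/384-well format: 3 μM Rab7, 3 μM REP1, 9 μM NBD-FPP and 400 nM RabGGTase, with or without inhibitor. […] IC50 was calculated from three independent measurements.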
row,SMILES,inhibition [%]
1,O=C(CNC(=O)c1csc(C2CCNCC2)n1)N[C@@H](Cc1ccccc1)C(=O)N[C@@H](Cc1c[nH]cn1)C(=O)O,124
2,CC[C@H](C)[C@H](NC(=O)CCc1ccc(F)cc1)C(=O)N[C@@H](C)C(=O)N[C@@H](CCC(N)=O)C(=O)Nc1cccc(Br)n1,92
3,O=C(CNC(=O)[C@H](Cc1ccc(O)cc1)NC(=O)c1ccc(F)cc1F)N[C@@H](Cc1ccc(O)cc1)C(=O)O,90
4,CC(=O)Nc1cc(C(=O)N2CCC[C@@H]2C(=O)N[C@@H](C(=O)N[C@@H](CCC(N)=O)C(=O)NN)C(C)C)ccc1[N+](=O)[O-],77
5,CC(C)C[C@H](NC(=O)[C@H](CO)NC(=O)[C@H](Cc1ccccc1)NC(=O)/C=C/c1ccc(F)cc1)C(N)=O,98
6,O=C(CCc1ccc(F)cc1)N[C@@H](Cc1ccc(O)cc1)C(=O)NCC(=O)N[C@@H](Cc1ccc(O)cc1)C(=O)NCc1ccc(F)cc1F,89
7,O=C(CNC(=O)C1CCCN1C(=O)/C=C/c1ccccc1)NC(Cc1ccccc1)C(=O)NCc1ccc(F)cc1F (stereo not given),54
8,O=C(CNC(=O)c1csc(-c2ccc(C(F)(F)F)cc2)n1)N[C@@H](Cc1ccccc1)C(=O)N[C@@H](Cc1c[nH]cn1)C(=O)O,137
9,O=C(CNC(=O)[C@H](Cc1ccc(O)cc1)NC(=O)c1coc(-c2ccccc2)n1)N[C@@H](Cc1c[nH]cn1)C(=O)O,86
10,CCCCCCCCCCC(=O)N[C@@H](CC1=NCN=C1)C(=O)N[C@@H](Cc1c[nH]cn1)C(=O)N[C@@H](Cc1ccc(O)cc1)C(=O)Nc1ccccc1N,74
11,O=C(/C=C/c1ccccc1)N[C@@H](Cc1ccccc1)C(=O)N[C@@H](Cc1ccccc1)C(=O)N[C@@H](Cc1ccc(O)cc1)C(=O)O,50
12,O=C(N[C@@H](Cc1c[nH]cn1)C(=O)N[C@@H](Cc1ccc(O)cc1)C(=O)N[C@@H](Cc1ccccc1)C(=O)O)OCc1ccccc1 (Cbz-His-Tyr-Phe-OH),39
13,CON(C)C(=O)[C@H](CCC(N)=O)NC(=O)[C@H](Cc1ccccc1)NC(=O)[C@@H](NC(=O)C(Br)C(Br)c1ccccc1)[C@@H](C)O (stereo not given in full),102
14,CC(C)C[C@H](NC(=O)/C=C/c1ccccc1)C(=O)N[C@@H](Cc1ccccc1)C(=O)N[C@@H](Cc1ccccc1)C(=O)Nc1ccc(F)cc1F,93
15,C=CCCCCCCCCCOC(=O)[C@H](CO)NC(=O)[C@H](Cc1ccccc1)NC(=O)[C@H](CO)NC(=O)/C=C/c1ccc(F)cc1,87
16,COc1ccc(C[C@@H](C(=O)N(C)[C@@H](Cc2ccccc2)C(=O)N2CCC(C(N)=O)CC2)N(C)C(=O)[C@@H](Cc2ccc(O)cc2)NC(=O)OCc2ccc([N+](=O)[O-])cc2)cc1,75
17,NC(=O)CC[C@H](NC(=O)[C@H](Cc1ccccc1)NC(=O)[C@H](CO)NC(=O)CCc1ccccc1)C(=O)Nc1ccccc1 (Hydrocinnamoyl-Ser-Phe-Gln-NHPh),90
18,O=C(N[C@@H](Cc1ccc(O)cc1)C(=O)N[C@@H](Cc1ccc(O)cc1)C(=O)N[C@@H](Cc1ccc(O)cc1)C(=O)NCc1ccccc1)c1ccc(F)cc1F,70
19,O=C(/C=C/c1ccc(F)cc1)N[C@@H](CO)C(=O)N[C@@H](Cc1ccccc1)C(=O)N[C@@H](CO)C(=O)Nc1ccc(F)c(Cl)c1,89
20,CN(C(=O)[C@@H](Cc1ccc(O)cc1)NC(=O)OCc1ccccc1)[C@@H](Cc1ccccc1)C(=O)N[C@@H](Cc1ccc(O)cc1)C(=O)O,46

row,SMILES,inhibition [%]
1,CCCCCCCCCCC(=O)N[C@@H](Cc1c[nH]cn1)C(=O)N[C@@H](Cc1c[nH]cn1)C(=O)N[C@@H](CO)C(=O)NCCCCN,75
2,O=C(CCc1ccc(F)cc1)N[C@@H](Cc1ccc(O)cc1)C(=O)NCC(=O)N[C@@H](Cc1ccc(O)cc1)C(=O)Nc1ccccc1,99
3,COC(=O)[C@H](Cc1ccccc1)NC(=O)CNC(=O)[C@@H]1CCCN1C(=O)/C=C/c1ccccc1,89
4,CCC/C=C\c1ccccc1/C=C/C(=O)N[C@H](Cc1ccc(O)cc1)C(=O)N(C)[C@@H](Cc1ccc(OC)cc1)C(=O)N(C)[C@@H](Cc1ccccc1)C(=O)OCc1c[nH]c(=O)[nH]c1=O,75
5,CC(C)C[C@H](NC(=O)[C@H](CO)NC(=O)[C@H](Cc1ccccc1)NC(=O)c1ccc(-c2ccccc2)cc1)C(N)=O,110
6,CC[C@H](C)[C@H](NC(=O)c1ccc(-c2ccccc2)cc1)C(=O)N[C@@H](C(=O)N[C@@H](CCC(N)=O)C(=O)O)C(C)C,77
7,O=C(CCc1ccccc1)N[C@@H](CO)C(=O)N[C@@H](Cc1ccccc1)C(=O)N[C@@H](CO)C(=O)O (Hydrocinnamoyl-Ser-Phe-Ser-OH),95
8,CCCCCCCCCCCOc1ccc(C(=O)N[C@@H](Cc2c[nH]cn2)C(=O)N[C@@H](Cc2ccc(O)cc2)C(=O)N[C@@H](Cc2ccccc2)C(=O)NCCCCN)cc1,127
9,CCCCCCCCCCC(=O)N[C@@H](Cc1c[nH]cn1)C(=O)N[C@@H](Cc1c[nH]cn1)C(=O)N[C@@H](CO)C(=O)OC (Undecanoyl-His-His-Ser-OMe),77
10,O=C(CCc1ccccc1)N[C@@H](CO)C(=O)NCC(=O)N[C@@H](CO)C(=O)N1CCOCC1 (Hydrocinnamoyl-Ser-Gly-Ser-Morpholide),83
11,CCCCCCCCCCCOc1ccc(C(=O)N[C@@H](Cc2ccc(O)cc2)C(=O)N[C@@H](Cc2ccc(O)cc2)C(=O)N[C@@H](Cc2ccc(O)cc2)C(=O)NC2CCCCC2)cc1,91
12,CCCCCCCCCCC(=O)N[C@@H](Cc1ccc(O)cc1)C(=O)N[C@@H](Cc1cnc[nH]1)C(=O)N[C@@H](Cc1ccc(O)cc1)C(=O)O (Undecanoyl-Tyr-His-Tyr-OH),90
13,C[C@H](NC(=O)C(Br)C(Br)c1ccc(F)cc1)C(=O)NCC(=O)N[C@@H](Cc1ccc(O)cc1)C(=O)Nc1ccc(F)cc1F (stereo not given in full),69
14,COC(=O)[C@H](CO)NC(=O)[C@H](Cc1ccccc1)NC(=O)[C@H](CO)NC(=O)C(Br)C(Br)c1ccc(F)cc1 (stereo not given in full),80
15,COC(=O)[C@H](CO)NC(=O)[C@H](Cc1c[nH]cn1)NC(=O)[C@H](CCCCN)NC(=O)CCc1ccccc1 (Hydrocinnamoyl-Lys-His-Ser-OMe),86
16,CCCCCCCCCCC(=O)N[C@@H](Cc1c[nH]cn1)C(=O)N[C@@H](Cc1c[nH]cn1)C(=O)N[C@@H](Cc1ccc(O)cc1)C(=O)NCc1ccccn1,80
17,C[C@@H](NC(=O)CCc1ccccc1)C(=O)N[C@@H](Cc1ccccc1)C(=O)N[C@@H](CCC(N)=O)C(N)=O,95
18,CCCCCc1ccc(CCC(=O)N[C@H](Cc2ccc(O)cc2)C(=O)N[C@@H](Cc2ccccc2)C(=O)N[C@@H](Cc2ccc(O)cc2)C(=O)O)cc1,2
19,Cc1nc(C)c(C(=O)OC[C@H](NC(=O)[C@H](C)NC(=O)[C@H](COC(=O)c2oc(C)nc2C)NC(=O)c2coc(-c3ccccc3)n2)C(=O)O)o1,95
20,NC(=O)CC[C@H](NC(=O)[C@H](Cc1ccccc1)NC(=O)CNC(=O)CCc1ccccc1)C(=O)N1CCOCC1 (Hydrocinnamoyl-Gly-Phe-Gln-Morpholide),89

row,SMILES,inhibition [%]
1,CCCCCCCCCCCCCC(=O)OC[C@H](NC(=O)CNC(=O)[C@H](COC(=O)CCCCCCCCCCCCC)NC(=O)c1coc(-c2ccccc2)n1)C(=O)O,106
2,CCCCCCCCCCCOc1ccc(C(=O)N[C@@H](Cc2ccc(O)cc2)C(=O)N[C@@H](Cc2ccc(O)cc2)C(=O)N[C@@H](Cc2ccc(O)cc2)C(=O)OCCN)cc1,40
3,COC(=O)[C@H](CO)NC(=O)[C@H](Cc1ccccc1)NC(=O)[C@H](CO)NC(=O)/C=C/c1ccc(F)cc1,98
4,CC#CCOC(=O)[C@H](Cc1ccccc1)NC(=O)[C@H](CC(C)C)NC(=O)[C@@H]1CCCN1C(=O)/C=C/c1ccccc1,107
5,C[C@H](NC(=O)[C@@H](NC(=O)c1ccc(-c2ccccc2)cc1)[C@@H](C)O)C(=O)N[C@@H](CCC(N)=O)C(=O)Nc1ccc(F)c(Cl)c1,100
6,O=C(CCc1ccc(F)cc1)N[C@@H](Cc1ccc(O)cc1)C(=O)NCC(=O)N[C@@H](Cc1ccc(O)cc1)C(=O)NC1CCCCC1,88
7,CON(C)C(=O)[C@H](Cc1ccc(O)cc1)NC(=O)CNC(=O)[C@H](Cc1ccc(O)cc1)NC(=O)c1ccc(F)cc1,84
8,C=CCOC(=O)[C@H](Cc1ccccc1)N(C)C(=O)[C@H](Cc1ccc(OC)cc1)N(C)C(=O)[C@@H](Cc1ccc(O)cc1)NC(=O)CCc1ccccc1,74
9,CCCCCCCCCCCOc1ccc(C(=O)N[C@@H](Cc2c[nH]cn2)C(=O)N[C@@H](Cc2ccc(O)cc2)C(=O)N[C@@H](Cc2ccccc2)C(=O)O)cc1,75
10,CC(=O)Nc1cc(C(=O)N2CCC[C@H]2C(=O)N[C@@H](C(=O)N[C@@H](CCC(=O)O)C(=O)Nc2ccc(F)c(Cl)c2)C(C)C)ccc1[N+](=O)[O-],109
11,O=C(N[C@@H](CO)C(=O)N[C@@H](Cc1ccccc1)C(=O)N[C@@H](CO)C(=O)Nc1ccccc1)C(Br)C(Br)c1ccc(F)cc1 (stereo not given in full),81
12,CCCCCCCCCCCOc1ccc(C(=O)N[C@@H](Cc2ccc(O)cc2)C(=O)N[C@@H](Cc2ccc(O)cc2)C(=O)N[C@@H](Cc2ccc(O)cc2)C(=O)N(C)CCc2ccccn2)cc1,86
13,CC(C)C[C@H](NC(=O)[C@H](COC(C)(C)C)NC(=O)[C@H](Cc1ccccc1)NC(=O)c1ccc(-c2ccccc2)cc1)C(=O)O,81
14,CC(C)C[C@H](NC(=O)/C=C/c1ccccc1)C(=O)N[C@@H](Cc1ccc(Br)cc1)C(=O)N[C@@H](Cc1ccccc1)C(=O)OCc1ccccc1,55
15,COC(=O)[C@H](Cc1ccc(O)cc1)NC(=O)[C@H](Cc1ccc(O)cc1)NC(=O)[C@H](Cc1ccc(O)cc1)NC(=O)c1ccc(F)cc1F,79
16,O=C(N[C@@H](CO)C(=O)N[C@@H](Cc1ccccc1)C(=O)N[C@@H](CO)C(=O)Nc1ccc(N2CCOCC2)cc1)C(Br)C(Br)c1ccc(F)cc1 (stereo not given in full),70
17,CC(C)[C@H](NC(=O)c1coc(-c2ccccc2)n1)C(=O)NCC(=O)N[C@@H](Cc1ccc(O)cc1)C(=O)Nc1ccc(F)cc1F,102
18,CC#CCOC(=O)[C@H](Cc1ccccc1)NC(=O)CNC(=O)[C@@H]1CCCN1C(=O)/C=C/c1ccccc1,69
19,COC(=O)[C@H](Cc1ccc(O)cc1)NC(=O)CNC(=O)[C@H](C)NC(=O)/C=C/c1ccc(F)cc1,79
20,CON(C)C(=O)[C@H](Cc1ccc(O)cc1)NC(=O)CNC(=O)[C@H](Cc1ccc(O)cc1)NC(=O)CCc1ccc(F)cc1,80

# Reference: ChEMBL document CHEMBL1153722, “Design, synthesis, and characterization of peptide-based rab geranylgeranyl transferase inhibitors” (J Med Chem, 2009)
